The target of test [1] is Metabotropic glutamate receptor 3 (Rattus norvegicus) (UniProt P31422). The test is described as follows: Negative allosteric modulation of rat mGlu3 receptor assessed as amplitude response at 30 uM relative to glutamate. In a few lines: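 Calcium mobilization in cell line stably expressing rat mGlu3 with promiscuous Gα15; fluorescence read-out; amplitude of glutamate response with 30 μM test compound expressed as percentage of maximal response (100 μM glutamate); average of n = 3.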

In test [2] the target is Metabotropic glutamate receptor 5 (Rattus norvegicus, UniProt P31424). The test is described as follows: Modulation of rat mGlu5 receptor assessed as calcium mobilization by cell based fluorescence assay. It counts as functional. In a few lines:
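Calcium mobilization assay with fluorescence read-out in cells expressing mGlu5; full concentration-response curves; % Glu Max is the amplitude of response with 30 μM test compound as a percentage of the maximal response to 100 μM glutamate; values averaged over n-3.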

In test [3] the target is Metabotropic glutamate receptor 3 (Rattus norvegicus, UniProt P31422). In words: Negative allosteric modulation of rat mGlu3 receptor assessed as calcium mobilization by cell based fluorescence assay. The class given is functional. In a few lines:
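Cell line stably expressing rat mGlu3 with the promiscuous G-protein Gα15. Calcium mobilization with fluorescence read-out, inhibition of the glutamate response. Full concentration-response curves, top concentration 30 μM. % Glu Max is the response with 30 μM test compound as a percentage of the maximal response to 100 μM glutamate. Values averaged over n-3.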
On the technique in general: Calcium flux is commonly read through the fluorescence of an indicator in the cells.

For test [4], the target named is Metabotropic glutamate receptor 5 (Rattus norvegicus) (UniProt P31424). The test is described as follows: Positive allosteric modulation of rat mGlu5 receptor assessed as calcium mobilization by cell based fluorescence assay. The class given is functional.
The target is the same in test [5]. The test is described as follows: Modulation of rat mGlu5 receptor assessed as assessed as calcium mobilization at 30 uM by cell based fluorescence assay. The class given is functional.

The source made the active and inactive calls. No cut-off for these calls is given here.

Sequence of Metabotropic glutamate receptor 3 (P31422 whole entry): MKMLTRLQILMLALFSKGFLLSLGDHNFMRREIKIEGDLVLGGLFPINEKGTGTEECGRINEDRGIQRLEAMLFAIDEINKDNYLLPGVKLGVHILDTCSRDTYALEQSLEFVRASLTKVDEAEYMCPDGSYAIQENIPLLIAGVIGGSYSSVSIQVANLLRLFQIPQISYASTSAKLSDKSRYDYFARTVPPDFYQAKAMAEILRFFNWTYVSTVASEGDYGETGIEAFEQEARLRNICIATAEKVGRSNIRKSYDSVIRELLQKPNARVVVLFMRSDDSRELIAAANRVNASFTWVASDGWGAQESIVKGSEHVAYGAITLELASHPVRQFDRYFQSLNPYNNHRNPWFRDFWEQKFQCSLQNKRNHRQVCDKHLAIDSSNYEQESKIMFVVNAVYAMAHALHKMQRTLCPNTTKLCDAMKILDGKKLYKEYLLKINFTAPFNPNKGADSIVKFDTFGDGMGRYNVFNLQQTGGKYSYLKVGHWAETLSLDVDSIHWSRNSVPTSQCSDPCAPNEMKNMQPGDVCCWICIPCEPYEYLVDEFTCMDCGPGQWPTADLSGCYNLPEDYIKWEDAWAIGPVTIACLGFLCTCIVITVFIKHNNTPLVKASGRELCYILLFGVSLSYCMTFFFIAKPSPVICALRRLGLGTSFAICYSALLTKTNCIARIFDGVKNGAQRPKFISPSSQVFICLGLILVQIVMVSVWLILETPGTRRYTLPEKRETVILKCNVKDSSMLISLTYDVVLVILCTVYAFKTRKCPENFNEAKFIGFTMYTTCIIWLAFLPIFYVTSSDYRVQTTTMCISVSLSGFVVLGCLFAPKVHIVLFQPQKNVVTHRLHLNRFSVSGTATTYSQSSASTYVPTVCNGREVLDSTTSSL
Sequence of Metabotropic glutamate receptor 5 (P31424 whole entry): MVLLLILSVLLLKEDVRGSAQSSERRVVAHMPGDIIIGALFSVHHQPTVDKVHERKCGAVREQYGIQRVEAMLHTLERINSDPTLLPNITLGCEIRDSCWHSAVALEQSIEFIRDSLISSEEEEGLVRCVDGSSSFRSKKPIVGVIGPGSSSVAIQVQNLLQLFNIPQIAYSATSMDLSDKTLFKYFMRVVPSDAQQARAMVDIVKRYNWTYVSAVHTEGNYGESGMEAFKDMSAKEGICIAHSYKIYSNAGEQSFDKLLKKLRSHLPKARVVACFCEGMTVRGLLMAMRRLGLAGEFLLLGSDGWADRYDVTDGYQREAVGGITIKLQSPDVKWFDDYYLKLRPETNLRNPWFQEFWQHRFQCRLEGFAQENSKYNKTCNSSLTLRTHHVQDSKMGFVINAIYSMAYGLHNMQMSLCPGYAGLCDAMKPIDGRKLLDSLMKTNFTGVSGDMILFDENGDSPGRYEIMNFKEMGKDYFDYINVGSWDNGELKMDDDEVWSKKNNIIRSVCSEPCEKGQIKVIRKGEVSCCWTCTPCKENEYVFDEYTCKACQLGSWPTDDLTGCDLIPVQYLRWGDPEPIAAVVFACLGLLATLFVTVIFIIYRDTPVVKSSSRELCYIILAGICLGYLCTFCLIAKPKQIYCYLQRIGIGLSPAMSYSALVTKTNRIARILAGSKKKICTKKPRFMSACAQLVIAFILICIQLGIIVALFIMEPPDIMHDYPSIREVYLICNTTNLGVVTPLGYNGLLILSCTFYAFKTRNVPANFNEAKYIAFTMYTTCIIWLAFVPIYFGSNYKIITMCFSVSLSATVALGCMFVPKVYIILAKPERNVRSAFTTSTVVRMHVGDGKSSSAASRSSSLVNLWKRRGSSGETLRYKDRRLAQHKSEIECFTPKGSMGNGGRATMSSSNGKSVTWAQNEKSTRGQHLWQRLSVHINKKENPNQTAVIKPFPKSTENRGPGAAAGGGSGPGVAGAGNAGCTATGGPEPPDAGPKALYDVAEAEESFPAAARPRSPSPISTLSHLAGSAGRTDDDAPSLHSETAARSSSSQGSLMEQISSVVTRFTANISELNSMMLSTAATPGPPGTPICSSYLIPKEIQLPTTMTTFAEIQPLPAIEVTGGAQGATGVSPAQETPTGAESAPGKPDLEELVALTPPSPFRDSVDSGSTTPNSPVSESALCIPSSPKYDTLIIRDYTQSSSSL
Sequence of Metabotropic glutamate receptor 3 (Rattus norvegicus) (P31422 23-879 limits assumed): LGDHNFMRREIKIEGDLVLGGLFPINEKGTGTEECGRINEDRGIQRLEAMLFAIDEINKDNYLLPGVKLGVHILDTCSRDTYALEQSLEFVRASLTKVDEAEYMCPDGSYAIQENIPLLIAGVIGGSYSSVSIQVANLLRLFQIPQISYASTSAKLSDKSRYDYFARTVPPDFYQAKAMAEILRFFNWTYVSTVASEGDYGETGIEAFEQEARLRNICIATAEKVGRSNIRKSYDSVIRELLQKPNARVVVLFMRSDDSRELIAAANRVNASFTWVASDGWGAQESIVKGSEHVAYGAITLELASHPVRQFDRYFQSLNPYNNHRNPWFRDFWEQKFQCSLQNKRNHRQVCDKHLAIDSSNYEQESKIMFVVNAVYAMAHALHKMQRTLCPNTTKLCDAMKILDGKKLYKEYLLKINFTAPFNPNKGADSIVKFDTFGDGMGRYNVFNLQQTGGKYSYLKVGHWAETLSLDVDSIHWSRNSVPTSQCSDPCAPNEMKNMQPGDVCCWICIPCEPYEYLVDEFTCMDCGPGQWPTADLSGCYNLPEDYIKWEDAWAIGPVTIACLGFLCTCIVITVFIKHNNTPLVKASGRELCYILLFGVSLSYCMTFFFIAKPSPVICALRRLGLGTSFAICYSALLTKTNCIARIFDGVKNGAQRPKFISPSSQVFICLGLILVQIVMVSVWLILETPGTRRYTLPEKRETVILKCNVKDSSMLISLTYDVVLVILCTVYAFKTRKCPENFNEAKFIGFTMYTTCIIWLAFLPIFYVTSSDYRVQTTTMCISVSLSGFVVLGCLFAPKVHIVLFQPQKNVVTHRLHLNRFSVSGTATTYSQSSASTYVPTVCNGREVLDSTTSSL
Sequence of Metabotropic glutamate receptor 5 (Rattus norvegicus) (P31424 21-1203 limits assumed): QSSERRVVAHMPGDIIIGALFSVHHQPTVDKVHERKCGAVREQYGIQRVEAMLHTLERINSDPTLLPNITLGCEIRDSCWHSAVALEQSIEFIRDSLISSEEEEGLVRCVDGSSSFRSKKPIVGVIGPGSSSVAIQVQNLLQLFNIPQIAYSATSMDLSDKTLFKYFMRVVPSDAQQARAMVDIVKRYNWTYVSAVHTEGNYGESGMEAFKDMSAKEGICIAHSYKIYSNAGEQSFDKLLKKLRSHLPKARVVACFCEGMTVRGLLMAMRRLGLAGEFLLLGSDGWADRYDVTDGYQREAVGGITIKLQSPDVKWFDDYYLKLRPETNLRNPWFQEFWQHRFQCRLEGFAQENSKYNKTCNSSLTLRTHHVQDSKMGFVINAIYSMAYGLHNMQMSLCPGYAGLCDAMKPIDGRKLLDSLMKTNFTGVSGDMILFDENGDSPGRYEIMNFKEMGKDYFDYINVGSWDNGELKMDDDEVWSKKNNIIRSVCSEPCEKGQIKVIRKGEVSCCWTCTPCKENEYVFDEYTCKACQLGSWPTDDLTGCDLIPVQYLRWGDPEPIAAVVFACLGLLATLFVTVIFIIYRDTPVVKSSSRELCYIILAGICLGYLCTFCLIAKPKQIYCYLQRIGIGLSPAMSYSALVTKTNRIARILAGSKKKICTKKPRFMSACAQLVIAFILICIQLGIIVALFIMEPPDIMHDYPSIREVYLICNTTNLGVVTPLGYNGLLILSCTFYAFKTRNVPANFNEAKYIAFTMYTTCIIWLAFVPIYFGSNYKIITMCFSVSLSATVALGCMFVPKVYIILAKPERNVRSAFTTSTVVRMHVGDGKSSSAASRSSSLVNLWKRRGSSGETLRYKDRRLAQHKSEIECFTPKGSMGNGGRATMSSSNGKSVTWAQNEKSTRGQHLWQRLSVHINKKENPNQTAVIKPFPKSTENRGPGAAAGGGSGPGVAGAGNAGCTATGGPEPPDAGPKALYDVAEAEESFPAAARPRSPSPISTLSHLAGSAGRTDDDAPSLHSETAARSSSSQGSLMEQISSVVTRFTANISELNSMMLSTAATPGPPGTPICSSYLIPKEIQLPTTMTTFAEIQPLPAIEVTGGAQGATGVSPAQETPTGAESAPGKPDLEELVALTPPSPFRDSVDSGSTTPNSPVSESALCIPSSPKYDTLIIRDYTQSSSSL

Regarding `C[C@@H]1CN(c2ccc(F)cc2)C(=O)c2cc(COc3ncccc3C(F)(F)F)nn21`, the Activity in test [1] came out at 2.11%. In test [2], the EC50 was more than 30 µM. Also, the IC50 in test [3] was 2.94 µM.

On to `Cc1ccc(N2C[C@@H](C)n3nc(COc4ccc(Cl)cn4)cc3C2=O)cc1`, for which the Activity was 1.39% in test [1] and 70.8% in test [5]. Besides, the EC50 in test [2] was more than 10 µM. In addition, the IC50 in test [3] was 0.41 µM. Also, the result in test [4] was Active.

Regarding `COc1cccc(OCc2cc3n(n2)[C@H](C)CN(c2ccc(F)cc2)C3=O)n1`, the Activity in test [1] is 1.94%; in test [5] it was 31.2%. For the same compound, in test [2], the EC50 was more than 10 µM. Moreover, the IC50 in test [3] is 1.59 µM. Further, the result in test [4] was Active.

As for `C[C@@H]1CN(c2ccccc2F)C(=O)c2cc(COc3ccc(Cl)cn3)nn21`, the figures for the Activity in test [1] and in test [5] were 1.74% and 57.3%, respectively. The EC50 in test [2] is 3.24 µM. The IC50 in test [3] was 0.226 µM. Besides, the outcome in test [4] was Active.

For the compound `C[C@@H]1CN(c2ccc(F)cc2)C(=O)c2cc(COc3cccc(F)c3)nn21`, the Activity is 1.19% in test [1] and 86.1% in test [5]. In addition, in test [2], the EC50 came out at 0.073 µM. For the same compound, the IC50 in test [3] worked out at 0.773 µM. Further, the outcome in test [4] was Active.

Turning to `C[C@@H]1CN(c2cccc(F)c2F)C(=O)c2cc(COc3ccc(Cl)cn3)nn21`, the Activity in test [1] was found to be 0.33%; in test [5], 36.1%. The EC50 in test [2] was determined as 6.68 µM. The IC50 in test [3] was 0.852 µM. Also, in test [4], the result was Active.

`COc1ccc(OCc2cc3n(n2)[C@H](C)CN(c2ccc(F)cc2)C3=O)cc1`: the Activity was 1.76% in test [1] and 40.2% in test [5]. Besides, the EC50 in test [2] was found to be 1.34 µM. In addition, in test [3], the IC50 came out at 1.04 µM. Further, the outcome in test [4] was Active.

In the case of `Cc1ccc(OCc2cc3n(n2)[C@H](C)CN(c2ccc(F)cc2)C3=O)cc1`, the results for the Activity in test [1] and in test [5] were 1.72% and 92.5%, respectively. Also, in test [2], the EC50 stood at 1.08 µM. Besides, the IC50 in test [3] was 1.19 µM. Further, in test [4], the outcome was Active.

As for `C[C@@H]1CN(c2ccc(F)cc2)C(=O)c2cc(COc3ccccc3Cl)nn21`, the Activity was 1.63% in test [1] and 84.4% in test [5]. The EC50 in test [2] turned out to be 0.419 µM. Further, the IC50 in test [3] turned out to be 0.532 µM. Further, in test [4], the result was Active.

On to `C[C@@H]1CN(c2cccc(F)c2)C(=O)c2cc(COc3ccc(Cl)cn3)nn21`, for which the figures for the Activity in test [1] and in test [5] were 1.38% and 63.5%, respectively. Moreover, the EC50 in test [2] was 5.97 µM. Further, the IC50 in test [3] amounted to 0.206 µM. The outcome in test [4] was Active.

Take `C[C@@H]1CN(c2ncccc2C#N)C(=O)c2cc(COc3ccc(Cl)cn3)nn21`: in test [1], the Activity came out at 1.35%. Also, the EC50 in test [2] is more than 30 µM. Besides, in test [3], the IC50 was 0.677 µM.

On to `C[C@@H]1CN(c2cccc(C#N)c2)C(=O)c2cc(COc3ccc(Cl)cn3)nn21`, for which the Activity in test [1] stood at 1.75%; in test [5], 32.2%. Besides, the EC50 in test [2] was more than 10 µM. For the same compound, in test [3], the IC50 came to 0.825 µM. Further, in test [4], the outcome was Active.

Take `Cc1ccccc1N1C[C@@H](C)n2nc(COc3ccc(Cl)cn3)cc2C1=O`: the values for the Activity in test [1] and in test [5] were 1.95% and 80.7%, respectively. Further, the EC50 in test [2] is 2.28 µM. Besides, the IC50 in test [3] was found to be 0.571 µM. The result in test [4] was Active.

As for `C[C@@H]1CN(c2ccc(F)cc2)C(=O)c2cc(COc3ccc(C#N)cc3)nn21`, the Activity was 2.53% in test [1] and 38.6% in test [5]. Also, in test [2], the EC50 was determined as 1.94 µM. In addition, in test [3], the IC50 turned out to be 0.784 µM. Also, the result in test [4] was Active.

Consider `C[C@@H]1CN(c2ccccc2Cl)C(=O)c2cc(COc3ccc(Cl)cn3)nn21`, for which the results for the Activity in test [1] and in test [5] were 1.87% and 51%, respectively. In test [2], the EC50 came out at 5.45 µM. In addition, in test [3], the IC50 was found to be 0.328 µM. Besides, the outcome in test [4] was Active.

Regarding `C[C@@H]1CN(c2ccc(F)cc2)C(=O)c2cc(COc3ccccc3F)nn21`, the Activity was 2.9% in test [1] and 89.3% in test [5]. Besides, the EC50 in test [2] stood at 0.195 µM. Also, the IC50 in test [3] was 0.53 µM. Also, in test [4], the outcome was Active.

With `COc1ccc(N2C[C@@H](C)n3nc(COc4ccc(Cl)cn4)cc3C2=O)cc1`, the values for the Activity in test [1] and in test [5] were 2.07% and 59.4%, respectively. The EC50 in test [2] is 4.33 µM. Also, the IC50 in test [3] was found to be 0.439 µM. The outcome in test [4] was Active.

As to `C[C@@H]1CN(c2ccc(C#N)cc2)C(=O)c2cc(COc3ccc(Cl)cn3)nn21`, the values for the Activity in test [1] and in test [5] were 1.84% and 23.1%, respectively. In addition, in test [2], the EC50 was 3.32 µM. Besides, the IC50 in test [3] turned out to be 0.539 µM. Further, in test [4], the outcome was Active.

Take `C[C@@H]1CN(c2c(F)cccc2F)C(=O)c2cc(COc3ccc(Cl)cn3)nn21`: the figures for the Activity in test [1] and in test [5] were 2.06% and 40.3%, respectively. Moreover, in test [2], the EC50 turned out to be 1.42 µM. The IC50 in test [3] was 0.225 µM. Besides, the outcome in test [4] was Active.

As to `C[C@@H]1CN(c2ccc(Cl)cc2)C(=O)c2cc(COc3ccc(F)cn3)nn21`, the Activity in test [1] was 2.17%; in test [5], 51.6%. In addition, the EC50 in test [2] turned out to be 0.364 µM. The IC50 in test [3] turned out to be 0.197 µM. Further, in test [4], the result was Active.

Regarding `C[C@@H]1CN(c2ccc(F)cc2)C(=O)c2cc(COc3ccc(OC(F)(F)F)cc3)nn21`, in test [1], the Activity worked out at 2.66%. The EC50 in test [2] is more than 30 µM. Moreover, the IC50 in test [3] worked out at 4.07 µM.

Consider `C[C@@H]1CN(c2ccc(F)cc2)C(=O)c2cc(COc3ncccc3F)nn21`, for which the Activity in test [1] was found to be 2.22%; in test [5], 78.5%. In addition, in test [2], the EC50 is 4.3 µM. For the same compound, the IC50 in test [3] was found to be 1.1 µM. The outcome in test [4] was Active.

Turning to `C[C@@H]1CN(c2ccc(F)cc2)C(=O)c2cc(COc3ccc(Cl)cc3)nn21`, the Activity was 1.86% in test [1] and 81.8% in test [5]. In addition, the concentration giving a half-maximal response (EC50) in test [2] was 0.604 µM. Also, the IC50 in test [3] was found to be 1.17 µM. For the same compound, the result in test [4] was Active.

With `CCc1ccc(OCc2cc3n(n2)[C@H](C)CN(c2ccc(F)cc2)C3=O)cc1`, the figures for the Activity in test [1] and in test [5] were 2.29% and 50.8%, respectively. The EC50 in test [2] was found to be 3.21 µM. The IC50 in test [3] is 0.83 µM. For the same compound, in test [4], the result was Active.

Turning to `C[C@@H]1CN(c2ccc(F)cc2)C(=O)c2cc(COc3ccc(C(F)(F)F)cc3)nn21`, the Activity in test [1] is 4.13%. Moreover, in test [2], the EC50 was more than 30 µM. Besides, in test [3], the IC50 came out at 1.85 µM.

Take `C[C@@H]1CN(c2ccncc2)C(=O)c2cc(COc3ccc(F)cn3)nn21`: the Activity in test [1] amounted to 0.77%. Moreover, the EC50 in test [2] was more than 30 µM. Further, in test [3], the IC50 came to 0.881 µM.

Turning to `C[C@@H]1CN(c2cc(F)ccc2C#N)C(=O)c2cc(COc3ccc(Cl)cn3)nn21`, in test [1], the Activity stood at 1.55%. Further, the EC50 in test [2] is more than 30 µM. For the same compound, the IC50 in test [3] came out at 0.529 µM.

Take `C[C@@H]1CN(c2ccc(F)cc2)C(=O)c2cc(COc3cccc(C(F)(F)F)n3)nn21`: the Activity in test [1] amounted to 2.06%. For the same compound, the EC50 in test [2] was more than 30 µM. For the same compound, the IC50 in test [3] stood at 2.36 µM.

`COc1cccnc1OCc1cc2n(n1)[C@H](C)CN(c1ccc(F)cc1)C2=O`: the Activity in test [1] is -1.14%. In test [2], the EC50 is more than 30 µM. Also, in test [3], the IC50 turned out to be 6.76 µM.

Usually EC50 stands for the concentration needed to bring the measured effect to its halfway point. By IC50 is commonly meant the concentration at which inhibition is half-maximal.

These data come from ChEMBL document CHEMBL3616441, “Discovery of a Selective and CNS Penetrant Negative Allosteric Modulator of Metabotropic Glutamate Receptor Subtype 3 with Antidepressant and Anxiolytic Activity in Rodents” (J Med Chem, 2015).
